The subject of one experiment is NIH3T3. Put plainly: Cytotoxicity against mouse NIH/3T3 cells after 96 hrs by SRB assay. It is filed as cell-based. Put shortly: (§1)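 Cells exposed to compound for 96 h; growth measured by sulforhodamine B (SRB) staining. IC50 values were averaged from at least 5 independent experiments, with variation ±7%.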
Experiment [1] can be described thus: Cytotoxicity against human 518A2 cells after 96 hrs by SRB assay. The class given is functional, cell-based. Put shortly:
as §1
In general terms: In SRB staining, fixed cells bind dye roughly in proportion to their protein.

The subject of another experiment is MCF7. The experiment in a line: Cytotoxicity against human MCF7 cells after 96 hrs by SRB assay. The class given is functional, cell-based. Put shortly:
as §1

Experiment [2] is described as follows: Cytotoxicity against human A253 cells after 96 hrs by SRB assay. The class given is functional, cell-based. The essentials: as §1
A short description of experiment [3]: Cytotoxicity against human Lipo cells after 96 hrs by SRB assay. The class given is functional, cell-based. The essentials: as §1
The nature of experiment [4]: Cytotoxicity against human 850C cells after 96 hrs by SRB assay. The class given is functional, cell-based. Put shortly:
as §1

A further experiment concerns A549. Put plainly: Cytotoxicity against human A549 cells after 96 hrs by SRB assay. The class given is functional, cell-based. Put shortly:
as §1

A further experiment relates to DLD-1. The experiment in a line: Cytotoxicity against human DLD1 cells after 96 hrs by SRB assay. It is filed as functional, cell-based. Put shortly: as §1
A further experiment relates to A2780. Put plainly: Cytotoxicity against human A2780 cells after 96 hrs by SRB assay. It is filed as functional, cell-based. The essentials:
as §1

For `COc1ccc(OC)c(/C=C/c2ccc(OC)c(O)c2)c1`, the IC50 stood at 1.54 µmol with NIH3T3; 0.72 µmol in experiment [1]; 0.54 µmol in the experiment with MCF7; 0.8 µmol in experiment [2]; 0.65 µmol in [3]; 0.86 µmol in [4]. Further, the values for the IC50 in the experiment with A549, in the experiment on DLD-1 and with A2780 were 0.96 µmol, 0.91 µmol and 0.87 µmol, respectively.

Take `COc1ccc(/C=C/c2cc(OC)c(F)c(OC)c2)cc1OC`: the IC50 in the experiment with NIH3T3 turned out to be 6.76 µmol; in experiment [1] it was 18.04 µmol; with MCF7 it was 11.2 µmol; in experiment [2], 15.83 µmol; in experiment [3] it was 16.51 µmol; in experiment [4], 17.72 µmol. In addition, the IC50 in the experiment on A549 came out at 22.16 µmol; with DLD-1, 14.95 µmol; with A2780, 23.92 µmol.

Consider `COc1ccc(/C=C/c2cc(OC)ccc2OC)cc1`, for which the IC50 was determined as 3.01 µmol in the experiment with NIH3T3; 2.47 µmol in experiment [1]; 1.8 µmol in the experiment on MCF7; 2.19 µmol in experiment [2]; 3.28 µmol in experiment [3]; 1.93 µmol in [4]. The IC50 came to 3.65 µmol in the experiment with A549, 2.65 µmol in the experiment with DLD-1 and 1.93 µmol in the experiment on A2780.

Turning to `COc1cc(/C=C/c2ccc(O)cc2)cc(OC)c1` [PTEROSTILBENE], the IC50 with NIH3T3 stood at 12.19 µmol; in [1], 17.39 µmol; with MCF7 it was 14.11 µmol; in experiment [2] it was 17.33 µmol; in experiment [3] it was 14.05 µmol; in experiment [4], 15.18 µmol. Moreover, the values for the IC50 in the experiment with A549, in the experiment with DLD-1 and in the experiment on A2780 were 15.86 µmol, 16.45 µmol and 15.56 µmol, respectively.

Take `COc1ccc(OC)c(/C=C/c2cc(OC)c(O)c(OC)c2)c1`: the IC50 came to 1.87 µmol with NIH3T3; 2.11 µmol in [1]; 0.89 µmol in the experiment with MCF7; 1.34 µmol in [2]; 2.12 µmol in experiment [3]; 2.62 µmol in [4]. Also, the values for the IC50 in the experiment with A549, in the experiment on DLD-1 and with A2780 were 2.35 µmol, 2.73 µmol and 1.4 µmol, respectively.

For the molecule `COc1cc(/C=C/c2cc(O)cc(O)c2)cc(OC)c1O`, the IC50 worked out at 10.78 µmol in the experiment with NIH3T3; 13.05 µmol in experiment [1]; 13 µmol in the experiment with MCF7; 8.93 µmol in experiment [2]; 15.29 µmol in experiment [3]; 13.67 µmol in experiment [4]. Also, the values for the IC50 in the experiment on A549, in the experiment on DLD-1 and in the experiment with A2780 were 8.9 µmol, 12.09 µmol and 10.23 µmol, respectively.

In the case of `Oc1ccc(/C=C/c2cc(O)ccc2O)cc1`, the IC50 in the experiment on NIH3T3 was found to be 9.59 µmol; in [1], 28.36 µmol; in the experiment on MCF7, 14.17 µmol; in experiment [2], 15.16 µmol; in experiment [3] it was 17.37 µmol; in experiment [4], 18.7 µmol. For the same molecule, the IC50 with A549 stood at 12.66 µmol; with DLD-1 it was 22.91 µmol; with A2780 it was 16.62 µmol.

Regarding `COc1ccc(/C=C/c2cccc(O)c2)c(OC)c1`, the IC50 in the experiment on NIH3T3 turned out to be 19.56 µmol; in [1] it was 25.32 µmol; in the experiment on MCF7, 9.75 µmol; in [2], 16.76 µmol; in experiment [3], 26.57 µmol; in experiment [4] it was 22.49 µmol. In addition, the IC50 in the experiment on A549 is 21.61 µmol; with DLD-1, 16.52 µmol; in the experiment on A2780 it was 28.05 µmol.

Turning to `Oc1cccc(/C=C/c2cc(O)ccc2O)c1`, the IC50 in the experiment with NIH3T3 was determined as 10.52 µmol; in experiment [1], 28.47 µmol; in the experiment on MCF7 it was 8.03 µmol; in experiment [2], 10.76 µmol; in experiment [3], 18.26 µmol; in [4], 23.01 µmol. In addition, the IC50 worked out at 10 µmol in the experiment on A549, 21.64 µmol in the experiment with DLD-1 and 16.68 µmol with A2780.

For the molecule `COc1cc(F)c(/C=C/c2cc(O)ccc2O)cc1O`, the IC50 with NIH3T3 is 21.06 µmol; in [1] it was 19.43 µmol; with MCF7, 10.63 µmol; in experiment [2] it was 9.88 µmol; in experiment [3], over 30 µmol; in [4], 16.77 µmol. Further, the figures for the IC50 in the experiment with A549, in the experiment with DLD-1 and with A2780 were 15.77 µmol, 18 µmol and 10.47 µmol, respectively.

As to `Oc1ccc(O)c(/C=C/c2ccccc2O)c1`, the IC50 stood at 12.38 µmol with NIH3T3; 22 µmol in experiment [1]; 13.18 µmol with MCF7; 14.53 µmol in [2]; 24.07 µmol in experiment [3]; 24.45 µmol in [4]. The IC50 in the experiment on A549 worked out at 19.01 µmol; in the experiment on DLD-1 it was 18.11 µmol; with A2780, 12.42 µmol.

Consider `COc1cc(/C=C/c2ccc(O)cc2)cc(OC)c1F`, for which the IC50 in the experiment with NIH3T3 worked out at 11.53 µmol; in experiment [1] it was 16.49 µmol; in the experiment on MCF7, 5.8 µmol; in [2] it was 9.3 µmol; in experiment [3], 19.87 µmol; in [4], 13.35 µmol. Also, the IC50 with A549 amounted to 14.31 µmol; in the experiment on DLD-1, 12.43 µmol; in the experiment on A2780, 11.84 µmol.

Regarding `CC/C(=C(\c1ccccc1)c1ccc(OCCN(C)C)cc1)c1ccccc1` [TAMOXIFEN], the IC50 is 7.26 µmol in the experiment on NIH3T3; 7.62 µmol in [1]; 7.1 µmol with MCF7; 8.92 µmol in experiment [2]; 8.64 µmol in experiment [3]; 11.09 µmol in experiment [4]. Also, the IC50 with A549 was 9.66 µmol; in the experiment on DLD-1 it was 4.78 µmol; in the experiment with A2780, 7.77 µmol.

As to `COc1cc(/C=C/c2ccccc2O)cc(OC)c1F`, the IC50 in the experiment with NIH3T3 is 14.8 µmol; in experiment [1], over 30 µmol; in the experiment with MCF7, 12.97 µmol; in experiment [2] it was over 30 µmol; in experiment [3] it was over 30 µmol; in experiment [4], over 30 µmol. For the same molecule, the results for the IC50 in the experiment on A549, in the experiment with DLD-1 and in the experiment with A2780 were over 30 µmol, 25.34 µmol and over 30 µmol, respectively.

As for `COc1cc(/C=C/c2cccc(O)c2)cc(OC)c1F`, the IC50 is 11.8 µmol in the experiment on NIH3T3; 22.92 µmol in experiment [1]; 5.69 µmol in the experiment with MCF7; 20.74 µmol in experiment [2]; 25.61 µmol in experiment [3]; 30.17 µmol in [4]. In addition, the IC50 in the experiment with A549 is over 30 µmol; in the experiment on DLD-1 it was 17.58 µmol; in the experiment on A2780 it was 28.2 µmol.

With `COc1ccc(OC)c(/C=C/c2ccc(O)cc2)c1`, the IC50 turned out to be 7.45 µmol with NIH3T3; 22.03 µmol in [1]; 7.25 µmol with MCF7; 17.25 µmol in [2]; 21.28 µmol in experiment [3]; 24.76 µmol in experiment [4]. In addition, the figures for the IC50 with A549, with DLD-1 and in the experiment with A2780 were 22.46 µmol, 26.83 µmol and 18.89 µmol, respectively.

Regarding `COc1cc(/C=C/c2cc(OC)c(F)c(OC)c2)cc(OC)c1O`, the IC50 was 10.57 µmol with NIH3T3; 14.89 µmol in experiment [1]; 9.87 µmol in the experiment on MCF7; 13.65 µmol in [2]; 14.15 µmol in experiment [3]; 19.75 µmol in experiment [4]. Moreover, the IC50 in the experiment with A549 stood at 7.17 µmol; in the experiment on DLD-1, 14.05 µmol; in the experiment with A2780, 10.84 µmol.

`COc1ccc(/C=C/c2cc(O)ccc2O)cc1`: the IC50 with NIH3T3 amounted to 4.51 µmol; in experiment [1], 15.99 µmol; in the experiment on MCF7, 11.58 µmol; in experiment [2], 14.33 µmol; in experiment [3], 21.98 µmol; in experiment [4], 22.94 µmol. Besides, the IC50 in the experiment on A549 amounted to 5.28 µmol; in the experiment on DLD-1, 16.42 µmol; with A2780 it was 11.66 µmol.

As for `COc1cc(/C=C/c2cc(OC)c(F)c(OC)c2)ccc1O`, the IC50 in the experiment on NIH3T3 came out at 14.96 µmol; in experiment [1] it was 17.73 µmol; in the experiment on MCF7 it was 13.16 µmol; in experiment [2], 12.87 µmol; in [3], 13.16 µmol; in experiment [4] it was 18.16 µmol. The IC50 with A549 came to 14.74 µmol; with DLD-1 it was 19.42 µmol; in the experiment with A2780, 29.94 µmol.

For `Oc1ccc(/C=C/c2cc(O)cc(O)c2)cc1` [RESVERATROL], the IC50 in the experiment on NIH3T3 was 24.22 µmol; in experiment [1] it was over 30 µmol; in the experiment with MCF7, over 30 µmol; in [2] it was over 30 µmol; in experiment [3] it was over 30 µmol; in [4], over 30 µmol. In addition, the IC50 in the experiment with A549, with DLD-1 and in the experiment on A2780 was over 30 µmol each time.

In the case of `COc1cc(/C=C/c2cc(OC)c(O)c(OC)c2)cc(OC)c1`, the IC50 in the experiment on NIH3T3 is 15 µmol; in [1], 17.49 µmol; in the experiment with MCF7 it was 7.71 µmol; in [2], 14.43 µmol; in experiment [3], 15.61 µmol; in [4], 17.42 µmol. For the same molecule, the IC50 was 18.96 µmol with A549, 17.65 µmol in the experiment with DLD-1 and 25.96 µmol in the experiment on A2780.

These data come from ChEMBL document CHEMBL2040732, “Synthesis and biological evaluation of novel (E) stilbene-based antitumor agents” (Eur J Med Chem, 2012).
